Results reported in ChEMBL document CHEMBL1275475, “Potent in vitro activity of tomopenem (CS-023) against methicillin-resistant Staphylococcus aureus and Pseudomonas aeruginosa” (Antimicrob Agents Chemother, 2008).
Converted amounts (≈) assume the structure as drawn.

What was measured:
Pseudomonas aeruginosa [1] = experiment: Antibacterial activity against Pseudomonas aeruginosa PAO1 by broth microdilution method; type: functional
Procedure, shortened: (§1)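 Standard broth microdilution in cation-adjusted Mueller-Hinton broth (25 mg Ca2+ and 12.5 mg Mg2+ per liter), inoculum 4×10^5 CFU/ml, against P. aeruginosa PAO1 or its laboratory mutants with defined resistance mechanisms. MIC was the lowest concentration completely inhibiting […] growth in wells. Determinations were done in duplicate.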

Pseudomonas aeruginosa [2] = experiment: Antibacterial activity against beta-lactamase-overproducing Pseudomonas aeruginosa N043 by broth microdilution method; type: functional; procedure, shortened: as §1
Pseudomonas aeruginosa [3] = experiment: Antibacterial activity against OprD-deficient Pseudomonas aeruginosa MR08 by broth microdilution method; type: functional; procedure, shortened: as §1
Pseudomonas aeruginosa [4] = experiment: Antibacterial activity against MexA-MexB-OprM-overproducing Pseudomonas aeruginosa OCR1 by broth microdilution method; type: functional; procedure, shortened: as §1
Pseudomonas aeruginosa [5] = experiment: Antibacterial activity against beta-lactamase-overproducing and OprD-deficient Pseudomonas aeruginosa N044 by broth microdilution method; type: functional; procedure, shortened: as §1
Pseudomonas aeruginosa [6] = experiment: Antibacterial activity against beta-lactamase and MexA-MexB-OprM-overproducing Pseudomonas aeruginosa N045 by broth microdilution method; type: functional
Procedure, shortened: (§2)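 Broth microdilution in cation-adjusted Mueller-Hinton broth (25 mg Ca2+ and 12.5 mg Mg2+ per liter), inoculum 4×10^5 CFU/ml. MIC was the lowest concentration completely inhibiting visible growth in wells. European clinical isolates were tested with S. aureus ATCC 29213 and P. aeruginosa ATCC 27853 as quality controls. PAO1-derived mutants were run in duplicate.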

Pseudomonas aeruginosa [7] = experiment: Antibacterial activity against MexA-MexB-OprM-overproducing and OprD-deficient Pseudomonas aeruginosa N041 by broth microdilution method; type: functional; procedure, shortened: as §1
Pseudomonas aeruginosa [8] = experiment: Antibacterial activity against Pseudomonas aeruginosa COR6 expressing MexC-MexD-OprJ gene by broth microdilution method; type: functional; procedure, shortened: as §1
Pseudomonas aeruginosa [9] = experiment: Antibacterial activity against Pseudomonas aeruginosa N091 by broth microdilution method; type: functional; procedure, shortened: as §1
Pseudomonas aeruginosa [10] = experiment: Ratio of MIC for Pseudomonas aeruginosa N043 to MIC for Pseudomonas aeruginosa PAO1; type: functional
Procedure, shortened: (§3)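 MICs were measured for PAO1-derived resistance mutants and the parent PAO1 by broth microdilution in cation-adjusted Mueller-Hinton broth (25 mg/liter Ca2+, 12.5 mg/liter Mg2+), inoculum 4×10^5 CFU/ml, in duplicate. MIC was the lowest concentration with complete growth inhibition. The ratio is the mutant MIC divided by the PAO1 MIC.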

Pseudomonas aeruginosa [11] = experiment: Ratio of MIC for Pseudomonas aeruginosa MR08 to MIC for Pseudomonas aeruginosa PAO1; type: functional; procedure, shortened: as §3
Pseudomonas aeruginosa [12] = experiment: Ratio of MIC for Pseudomonas aeruginosa OCR1 to MIC for Pseudomonas aeruginosa PAO1; type: functional; procedure, shortened: as §3
Pseudomonas aeruginosa [13] = experiment: Ratio of MIC for Pseudomonas aeruginosa N044 to MIC for Pseudomonas aeruginosa PAO1; type: functional; procedure, shortened: as §3
Pseudomonas aeruginosa [14] = experiment: Ratio of MIC for Pseudomonas aeruginosa N045 to MIC for Pseudomonas aeruginosa PAO1; type: functional; procedure, shortened: as §3
Pseudomonas aeruginosa [15] = experiment: Ratio of MIC for Pseudomonas aeruginosa N041 to MIC for Pseudomonas aeruginosa PAO1; type: functional; procedure, shortened: as §3
Pseudomonas aeruginosa [16] = experiment: Ratio of MIC for Pseudomonas aeruginosa COR6 to MIC for Pseudomonas aeruginosa PAO1; type: functional; procedure, shortened: as §3
Pseudomonas aeruginosa [17] = experiment: Ratio of MIC for Pseudomonas aeruginosa N092 to MIC for Pseudomonas aeruginosa PAO1; type: functional; procedure, shortened: as §3
Pseudomonas aeruginosa [18] = experiment: Antibacterial activity against Pseudomonas aeruginosa N092 expressing MexE-MexF-OprN gene and OprD mutant gene and harboring nfxC mutant gene by broth microdilution method
Staphylococcus aureus [19] = experiment: Antibacterial activity against methicillin-resistant Staphylococcus aureus by broth microdilution method; type: functional
Procedure, shortened: (§4)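 Standard broth microdilution in cation-adjusted Mueller-Hinton broth (25 mg Ca2+ and 12.5 mg Mg2+ per liter), inoculum 4×10^5 CFU/ml. Isolates were 60 German MRSA clinical strains, and penicillinase-plasmid-cured MRSA 123-1 and 12386-1. QC strain was S. aureus ATCC 29213.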

Pseudomonas aeruginosa [20] = experiment: Antibacterial activity against Pseudomonas aeruginosa clinical isolates by broth microdilution method; type: functional; procedure, shortened: as §2
Pseudomonas aeruginosa [21] = experiment: Antibacterial activity against imipenem-resistant Pseudomonas aeruginosa clinical isolates by broth microdilution method; type: functional
Procedure, shortened: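 Standard broth microdilution in cation-adjusted Mueller-Hinton broth (25 mg Ca2+ and 12.5 mg Mg2+ per liter), inoculum 4×10^5 CFU/ml. MIC is the lowest concentration completely inhibiting […] growth in wells. […] P. aeruginosa ATCC 27853 serves as QC strain.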

Staphylococcus aureus [22] = experiment: Antibacterial activity against methicillin-resistant Staphylococcus aureus 123-1 expressing PBP 2a by broth microdilution method; type: functional; procedure, shortened: as §4
Staphylococcus aureus [23] = experiment: Antibacterial activity against methicillin-resistant Staphylococcus aureus 12386-1 expressing PBP 2a by broth microdilution method; type: functional; procedure, shortened: as §4
MecA [24] = biological target: T1, MecA (Staphylococcus aureus, UniProt Q7DHH4); experiment: Binding affinity to PBP2a in methicillin-resistant Staphylococcus aureus 123-1 by [14C]benzylpenicillin labelled competitive assay
T1 sequence (Q7DHH4 whole entry): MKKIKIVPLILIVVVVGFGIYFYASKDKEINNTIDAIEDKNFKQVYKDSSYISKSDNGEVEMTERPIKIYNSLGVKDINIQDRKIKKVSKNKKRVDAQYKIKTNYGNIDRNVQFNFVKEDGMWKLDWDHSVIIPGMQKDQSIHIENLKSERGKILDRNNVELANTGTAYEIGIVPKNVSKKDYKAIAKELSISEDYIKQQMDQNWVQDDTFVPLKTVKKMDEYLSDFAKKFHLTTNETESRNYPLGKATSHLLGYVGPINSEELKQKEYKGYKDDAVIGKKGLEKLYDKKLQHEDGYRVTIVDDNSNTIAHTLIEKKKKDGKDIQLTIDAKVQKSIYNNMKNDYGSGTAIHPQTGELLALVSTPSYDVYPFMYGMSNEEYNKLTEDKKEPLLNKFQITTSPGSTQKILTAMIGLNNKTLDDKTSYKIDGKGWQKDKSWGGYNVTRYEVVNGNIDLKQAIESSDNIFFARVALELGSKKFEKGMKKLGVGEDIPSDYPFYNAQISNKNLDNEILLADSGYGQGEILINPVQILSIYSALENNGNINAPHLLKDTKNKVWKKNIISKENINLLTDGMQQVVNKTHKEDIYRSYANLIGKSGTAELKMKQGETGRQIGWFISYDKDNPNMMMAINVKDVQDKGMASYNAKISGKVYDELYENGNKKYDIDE
Procedure, shortened: (§5)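 Competition against [14C]benzylpenicillin. Membranes came from penicillinase-plasmid-cured MRSA lysed with lysostaphin (100 μg/ml), DNase (1 μg/ml) and sonication in 50 mM sodium phosphate, 10 mM MgCl2, pH 7.0. They were collected at 5,000 × g for 10 min, then 100,000 × g for 60 min, at final 8 mg/ml protein. Compound was added for 30 min, then label for 30 min, at 37°C. IC50 for 50% label-binding inhibition to PBP 2a was read by imaging analyzer.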

MecA [25] = biological target: T1, MecA; experiment: Binding affinity to PBP2a in methicillin-resistant Staphylococcus aureus 12386-1 by [14C]benzylpenicillin labelled competitive assay; procedure, shortened: as §5

SMILES: NCC[C@H](O)C(=O)N[C@@H]1C[C@H](N)[C@@H](O[C@H]2O[C@H](CN)[C@@H](O)[C@H](O)[C@H]2O)[C@H](O)[C@H]1O[C@H]1O[C@H](CO)[C@@H](O)[C@H](N)[C@H]1O [AMIKACIN]
- MIC (Pseudomonas aeruginosa [1]): 4 µg/mL (≈ 6.83 µM)
- MIC (Pseudomonas aeruginosa [2]): 8 µg/mL (≈ 13.7 µM)
- MIC (Pseudomonas aeruginosa [3]): 4 µg/mL (≈ 6.83 µM)
- MIC (Pseudomonas aeruginosa [4]): 4 µg/mL (≈ 6.83 µM)
- MIC (Pseudomonas aeruginosa [5]): 8 µg/mL (≈ 13.7 µM)
- MIC (Pseudomonas aeruginosa [6]): 8 µg/mL (≈ 13.7 µM)
- MIC (Pseudomonas aeruginosa [7]): 4 µg/mL (≈ 6.83 µM)
- MIC (Pseudomonas aeruginosa [8]): 0.5 µg/mL (≈ 0.854 µM)
- MIC (Pseudomonas aeruginosa [9]): 4 µg/mL (≈ 6.83 µM)
- Ratio (Pseudomonas aeruginosa [10]): 2
- Ratio (Pseudomonas aeruginosa [11]): 1
- Ratio (Pseudomonas aeruginosa [12]): 1
- Ratio (Pseudomonas aeruginosa [13]): 2
- Ratio (Pseudomonas aeruginosa [14]): 2
- Ratio (Pseudomonas aeruginosa [15]): 1
- Ratio (Pseudomonas aeruginosa [16]): 0.125
- Ratio (Pseudomonas aeruginosa [17]): 0.5
- MIC (Pseudomonas aeruginosa [18]): 2 µg/mL (≈ 3.42 µM)

SMILES: CC(C)(O/N=C(\C(=O)N[C@@H]1C(=O)N2C(C(=O)[O-])=C(C[n+]3ccccc3)CS[C@H]12)c1csc(N)n1)C(=O)O [CEFTAZIDIME]
- MIC (Pseudomonas aeruginosa [1]): 2 µg/mL (≈ 3.66 µM)
- MIC (Pseudomonas aeruginosa [2]): 128 µg/mL (≈ 234 µM)
- MIC (Pseudomonas aeruginosa [3]): 2 µg/mL (≈ 3.66 µM)
- MIC (Pseudomonas aeruginosa [4]): 8 µg/mL (≈ 14.6 µM)
- MIC (Pseudomonas aeruginosa [5]): 128 µg/mL (≈ 234 µM)
- MIC (Pseudomonas aeruginosa [6]): 128 µg/mL (≈ 234 µM)
- MIC (Pseudomonas aeruginosa [7]): 8 µg/mL (≈ 14.6 µM)
- MIC (Pseudomonas aeruginosa [8]): 1 µg/mL (≈ 1.83 µM)
- MIC (Pseudomonas aeruginosa [9]): 2 µg/mL (≈ 3.66 µM)
- Ratio (Pseudomonas aeruginosa [10]): 64
- Ratio (Pseudomonas aeruginosa [11]): 1
- Ratio (Pseudomonas aeruginosa [12]): 4
- Ratio (Pseudomonas aeruginosa [13]): 64
- Ratio (Pseudomonas aeruginosa [14]): 64
- Ratio (Pseudomonas aeruginosa [15]): 4
- Ratio (Pseudomonas aeruginosa [16]): 0.5
- Ratio (Pseudomonas aeruginosa [17]): 0.5
- MIC (Pseudomonas aeruginosa [18]): 1 µg/mL (≈ 1.83 µM)

SMILES: C[C@@H](O)[C@H]1C(=O)N2C(C(=O)O)=C(SCCNC=N)C[C@H]12 [IMIPENEM ANHYDROUS]
- MIC50 (Staphylococcus aureus [19]): 4 µg/mL (≈ 13.4 µM)
- MIC90 (Staphylococcus aureus [19]): > 32 µg/mL
- MIC50 (Pseudomonas aeruginosa [20]): 2 µg/mL (≈ 6.68 µM)
- MIC90 (Pseudomonas aeruginosa [20]): 32 µg/mL (≈ 107 µM)
- MIC (Pseudomonas aeruginosa [21]): ≥ 16 µg/mL
- MIC (Staphylococcus aureus [22]): 32 µg/mL (≈ 107 µM)
- MIC (Staphylococcus aureus [23]): 16 µg/mL (≈ 53.4 µM)
- IC50 (MecA [24]): 568 µM
- IC50 (MecA [25]): 254 µM
- MIC (Pseudomonas aeruginosa [1]): 1 µg/mL (≈ 3.34 µM)
- MIC (Pseudomonas aeruginosa [2]): 1 µg/mL (≈ 3.34 µM)
- MIC (Pseudomonas aeruginosa [3]): 16 µg/mL (≈ 53.4 µM)
- MIC (Pseudomonas aeruginosa [4]): 1 µg/mL (≈ 3.34 µM)
- MIC (Pseudomonas aeruginosa [5]): 32 µg/mL (≈ 107 µM)
- MIC (Pseudomonas aeruginosa [6]): 1 µg/mL (≈ 3.34 µM)
- MIC (Pseudomonas aeruginosa [7]): 8 µg/mL (≈ 26.7 µM)
- MIC (Pseudomonas aeruginosa [8]): 0.5 µg/mL (≈ 1.67 µM)
- MIC (Pseudomonas aeruginosa [9]): 1 µg/mL (≈ 3.34 µM)
- MIC (Pseudomonas aeruginosa [18]): 4 µg/mL (≈ 13.4 µM)
